Source: ChEMBL document CHEMBL3102784, “Salicylanilide diethyl phosphates: synthesis, antimicrobial activity and cytotoxicity” (Bioorg Med Chem, 2014)
Activity calls are given as the source filed them.

Tests used:
Mycobacterium avium [1] = experiment: Antimycobacterial activity against isoniazid, rifampicin, ethambutol and ofloxacin-resistant Mycobacterium avium My 330/88 after 21 days; type: functional; settings: My 330/88, 504 h
Summary of the method: (§1)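 Micromethod MIC in Šula's semisynthetic medium at 37 °C. Compounds added in DMSO at 1000 down to 0.032 µmol/L. Isoniazid standard in sterile water at 0.5–250 µmol/L. Inocula: H37Rv 10^3, M. avium 10^5, M. kansasii 10^4. Read at 14 and 21 d, plus 7 d for M. kansasii.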

Mycobacterium avium [2] = experiment: Antimycobacterial activity against isoniazid, rifampicin, ethambutol and ofloxacin-resistant Mycobacterium avium My 330/88 after 14 days; type: functional; settings: My 330/88, 336 h; summary of the method: as §1
[3] = system: Mycobacterium tuberculosis; experiment: Antimycobacterial activity against Mycobacterium tuberculosis H37Rv My 331/88 after 21 days; type: functional; settings: H37Rv My 331/88, 504 h; summary of the method: as §1
[4] = system: Mycobacterium tuberculosis; experiment: Antimycobacterial activity against Mycobacterium tuberculosis H37Rv My 331/88 after 14 days; type: functional; settings: H37Rv My 331/88, 336 h; summary of the method: as §1
[5] = system: Trichophyton mentagrophytes; experiment: Antifungal activity against Trichophyton mentagrophytes 445 after 120 hrs by broth microdilution method; type: functional; settings: Trichophyton mentagrophytes, 445, 120 h
Summary of the method: (§2)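 Filamentous dermatophyte tested by broth microdilution in RPMI 1640 with glutamine, fluconazole as reference. Value expressed as IC50 relative to growth control. Read at 72 and 120 h.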

[6] = system: Trichophyton mentagrophytes; experiment: Antifungal activity against Trichophyton mentagrophytes 445 after 72 hrs by broth microdilution method; type: functional; settings: Trichophyton mentagrophytes, 445, 72 h; summary of the method: as §2
Lichtheimia corymbifera [7] = experiment: Antifungal activity against Absidia corymbifera 272 after 48 hrs by broth microdilution method; type: functional; settings: Lichtheimia corymbifera, 272, 48 h
Summary of the method: (§3)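 Broth microdilution in RPMI 1640 with glutamine, fluconazole as reference. For yeasts, MIC is ≥80% growth reduction (IC80) versus control. For filamentous fungi, the value is expressed as IC50. Readings at 24 and 48 h.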

Lichtheimia corymbifera [8] = experiment: Antifungal activity against Absidia corymbifera 272 after 24 hrs by broth microdilution method; type: functional; settings: Lichtheimia corymbifera, 272, 24 h; summary of the method: as §3
Aspergillus fumigatus [9] = experiment: Antifungal activity against Aspergillus fumigatus 231 after 48 hrs by broth microdilution method; type: functional; settings: Aspergillus fumigatus, 231, 48 h; summary of the method: as §3
Aspergillus fumigatus [10] = experiment: Antifungal activity against Aspergillus fumigatus 231 after 24 hrs by broth microdilution method; type: functional; settings: Aspergillus fumigatus, 231, 24 h; summary of the method: as §3
Trichosporon asahii [11] = experiment: Antifungal activity against Trichosporon asahii 1188 after 48 hrs by broth microdilution method; type: functional; settings: Trichosporon asahii, 1188, 48 h; summary of the method: as §3
Trichosporon asahii [12] = experiment: Antifungal activity against Trichosporon asahii 1188 after 24 hrs by broth microdilution method; type: functional; settings: Trichosporon asahii, 1188, 24 h; summary of the method: as §3
Pichia kudriavzevii [13] = experiment: Antifungal activity against Candida krusei E28 after 48 hrs by broth microdilution method; type: functional; settings: E28, 48 h; summary of the method: as §3
Pichia kudriavzevii [14] = experiment: Antifungal activity against Candida krusei E28 after 24 hrs by broth microdilution method; type: functional; settings: E28, 24 h; summary of the method: as §3
Candida albicans [15] = experiment: Antifungal activity against Candida albicans ATCC 44859 after 48 hrs by broth microdilution method; type: functional; settings: ATCC 44859, 48 h; summary of the method: as §3
Candida albicans [16] = experiment: Antifungal activity against Candida albicans ATCC 44859 after 24 hrs by broth microdilution method; type: functional; settings: ATCC 44859, 24 h; summary of the method: as §3
Nakaseomyces glabratus = experiment: Antifungal activity against Candida glabrata 20/I at 500 micromol/L after 24 to 48 hrs by broth microdilution method; type: functional, organism-based; summary of the method: as §3
Candida tropicalis = experiment: Antifungal activity against Candida tropicalis 156 at 500 micromol/L after 24 to 48 hrs by broth microdilution method; type: functional, organism-based; summary of the method: as §3
Pseudomonas aeruginosa = experiment: Antibacterial activity against Pseudomonas aeruginosa CCM 1961 at 500 micromol/L after 24 to 48 hrs by broth microdilution method; type: functional, organism-based
Summary of the method: (§4)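 Broth microdilution in Mueller–Hinton broth, compounds dissolved in DMSO, tested over a dilution series from 500 downward. MIC taken as ≥95% growth reduction (IC95) versus drug-free control. Benzylpenicillin comparator. Readings at 24 and 48 h.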

Klebsiella pneumoniae [17] = experiment: Antibacterial activity against ESBL-positive Klebsiella pneumoniae J 14368/08 at 500 micromol/L after 24 to 48 hrs by broth microdilution method; type: functional, organism-based; summary of the method: as §4
Klebsiella pneumoniae [18] = experiment: Antibacterial activity against Klebsiella pneumoniae D 11750/08 at 500 micromol/L after 24 to 48 hrs by broth microdilution method; type: functional, organism-based; summary of the method: as §4
Escherichia coli = experiment: Antibacterial activity against Escherichia coli CCM 4517 at 500 micromol/L after 24 to 48 hrs by broth microdilution method; type: functional, organism-based; summary of the method: as §4
Enterococcus sp. = experiment: Antibacterial activity against Enterococcus sp. J 14365/08 at 500 micromol/L after 24 to 48 hrs by broth microdilution method; type: functional, organism-based; summary of the method: as §4
[19] = system: Staphylococcus epidermidis; experiment: Antibacterial activity against Staphylococcus epidermidis H 6966/08 after 48 hrs by broth microdilution method; type: functional; settings: H 6966/08, 48 h; summary of the method: as §4
[20] = system: Staphylococcus epidermidis; experiment: Antibacterial activity against Staphylococcus epidermidis H 6966/08 after 24 hrs by broth microdilution method; type: functional; settings: H 6966/08, 24 h; summary of the method: as §4
Staphylococcus aureus [21] = experiment: Antibacterial activity against methicillin-resistant Staphylococcus aureus H 5996/08 after 48 hrs by broth microdilution method; type: functional; settings: H 5996/08, 48 h; summary of the method: as §4
Staphylococcus aureus [22] = experiment: Antibacterial activity against methicillin-resistant Staphylococcus aureus H 5996/08 after 24 hrs by broth microdilution method; type: functional; settings: H 5996/08, 24 h; summary of the method: as §4
Staphylococcus aureus [23] = experiment: Antibacterial activity against Staphylococcus aureus CCM 4516/08 after 48 hrs by broth microdilution method; type: functional; settings: CCM 4516/08, 48 h; summary of the method: as §4
Staphylococcus aureus [24] = experiment: Antibacterial activity against Staphylococcus aureus CCM 4516/08 after 24 hrs by broth microdilution method; type: functional; settings: CCM 4516/08, 24 h; summary of the method: as §4
Mycobacterium kansasii [25] = experiment: Antimycobacterial activity against Mycobacterium kansasii 6509/96 after 21 days; type: functional; settings: 6509/96, 504 h; summary of the method: as §1
Mycobacterium kansasii [26] = experiment: Antimycobacterial activity against Mycobacterium kansasii 6509/96 after 14 days; type: functional; settings: 6509/96, 336 h; summary of the method: as §1
Mycobacterium kansasii [27] = experiment: Antimycobacterial activity against Mycobacterium kansasii 6509/96 after 7 days; type: functional; settings: 6509/96, 168 h; summary of the method: as §1
Mycobacterium kansasii [28] = experiment: Antimycobacterial activity against Mycobacterium kansasii My 235/80 after 21 days; type: functional; settings: My 235/80, 504 h; summary of the method: as §1
Mycobacterium kansasii [29] = experiment: Antimycobacterial activity against Mycobacterium kansasii My 235/80 after 14 days; type: functional; settings: My 235/80, 336 h; summary of the method: as §1
HepG2 = experiment: Cytotoxicity against human HepG2 cells after 24 hrs by CellTiter assay; type: cell-based; settings: HepG2, 24 h
Summary of the method: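 HepG2 cells (passage 27–33) in MEM with 10% FBS, L-glutamine and NEAA, seeded at 1×10^4 per well. Treated next day with compounds at 0.1–100 µM (or 0.1–25 µmol/L), triplicates, <1% DMSO, for 24 h at 37 °C, 5% CO2. MTS reagent added for 2 h, absorbance read at 490 nm. IC50 taken against untreated (100%) and 10% DMSO (0%) controls.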

Mycobacterium kansasii [30] = experiment: Antimycobacterial activity against Mycobacterium kansasii My 235/80 after 7 days; type: functional; settings: My 235/80, 168 h; summary of the method: as §1

CCOP(=O)(OCC)Oc1cc(Cl)ccc1C(=O)Nc1ccc(Cl)c(Cl)c1
inactive: Activity (Nakaseomyces glabratus) | Activity (Candida tropicalis) | Activity (Pseudomonas aeruginosa) | Activity (Klebsiella pneumoniae [17]) | Activity (Klebsiella pneumoniae [18]) | Activity (Escherichia coli) | Activity (Enterococcus sp.)
500 µM: MIC95 (Staphylococcus aureus [22]) | MIC95 (Staphylococcus aureus [24])
4 µM: MIC [3] | MIC [4] | MIC (Mycobacterium kansasii [25]) | MIC (Mycobacterium kansasii [26]) | MIC (Mycobacterium kansasii [27]) | MIC (Mycobacterium kansasii [28]) | MIC (Mycobacterium kansasii [29])
2 µM: MIC (Mycobacterium kansasii [30])
1920 nM: IC50 (HepG2)
250 µM: MIC95 [20]
> 500 µM: MIC50 (Lichtheimia corymbifera [7]) | MIC50 (Lichtheimia corymbifera [8]) | MIC50 (Aspergillus fumigatus [9]) | MIC50 (Aspergillus fumigatus [10]) | MIC80 (Trichosporon asahii [11]) | MIC80 (Trichosporon asahii [12]) | MIC80 (Pichia kudriavzevii [13]) | MIC80 (Pichia kudriavzevii [14]) | MIC80 (Candida albicans [15]) | MIC80 (Candida albicans [16]) | MIC95 [19] | MIC95 (Staphylococcus aureus [21]) | MIC95 (Staphylococcus aureus [23])
7.81 µM: MIC50 [5] | MIC50 [6]
16 µM: MIC (Mycobacterium avium [1]) | MIC (Mycobacterium avium [2])
